According to ChEMBL document CHEMBL3994584, “Identification of novel fluorescent probes preventing PrPSc replication in prion diseases” (Eur J Med Chem, 2017):

Experiment: Antiprion activity against mouse prion protein RML infected mouse ScN2a cells assessed as reduction in proteinase K-resistant PrPSc level incubated for 5 days followed by proteinase K digestion by Western blot method
Settings: 120 h
Method in brief: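 RML-infected ScN2a cells were treated with 0.1, 1 and 10 μM for 5 days, with DMSO ≤0.1% final. Lysates (500 μg protein) were digested with 10 μg PK for 1 h at 37 °C, stopped with 2 mM PMSF and ultracentrifuged. Pellets were run on SDS-PAGE and immunoblotted with anti-PrP Fab W226, with ECL detection. Densitometry gave PK-resistant PrPSc over total PrP, with untreated set to 100%. Three independent experiments.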

SMILES	EC50 (read-out: EC50)	EC50 (read-out: pEC50 (converted))
COCCOc1cc(-c2ccc(-c3csc(Nc4cccc(C)n4)n3)cc2)ccn1	0.153 µM	0.155 µM
Cc1cccc(Nc2nc(-c3ccc(-c4ccc(N(C)C)nc4)cc3)cs2)n1	0.069 µM	0.0692 µM
Cc1ccc(Nc2nc3c(s2)Cc2ccccc2-3)nc1	2.44 µM	2.45 µM
Cc1ccnc(Nc2nc(-c3ccncc3)cs2)c1	4.95 µM	5.01 µM
O=C(Nc1nc(-c2ccc(-c3ccccc3)cc2)cs1)C1CC1	0.248 µM	0.245 µM
Cc1cccc(Nc2nc(-c3ccc(-c4ccnc(N5CCN(C)CC5)c4)cc3)cs2)n1	0.759 µM	0.759 µM
Cc1cccc(Nc2nc(-c3ccc(-c4ccncc4C)cc3)cs2)n1	0.618 µM	0.617 µM
COc1ccc(-c2csc(Nc3ccc4ccccc4c3)n2)cc1OC	0.39 µM	0.389 µM
COc1ccc(-c2csc(Nc3cc(C)ccn3)n2)cc1OC	1 µM	1 µM
Cc1cc(-c2ccc(-c3csc(Nc4cccc(C)n4)n3)cc2)ccn1	0.4 µM	0.398 µM
Cc1ccc(Nc2nc(-c3ccncc3)cs2)nc1	1.57 µM	1.58 µM
COc1cc2c(cc1OC)-c1nc(Nc3ccc(C)cn3)sc1C2	5.59 µM	5.62 µM
COCC(=O)Nc1nc(-c2ccc(-c3ccccc3)cc2)cs1	1.59 µM	1.58 µM
c1ccc(-c2cc(-c3csc(Nc4ccc(-c5cnco5)cc4)n3)on2)cc1	0.057 µM	0.0575 µM
CN1CCN(c2cc(-c3ccc(-c4csc(NC(=O)C5CC5)n4)cc3)ccn2)CC1	0.682 µM	0.676 µM
Cc1cccc(Nc2nc(-c3cc(-c4ccccc4)no3)cs2)n1	0.82 µM	0.813 µM
COc1ccc(-c2csc(Nc3ccc4ccccc4n3)n2)cc1	0.34 µM	0.339 µM
COc1ccc(-c2csc(Nc3ccc(C(F)(F)F)cn3)n2)cc1OC	2.53 µM	2.51 µM
Cc1cccc(Nc2nc(-c3ccncc3)cs2)n1	1 µM	1 µM
COc1ccc(-c2csc(Nc3ccccc3)n2)cc1OC	8.2 µM	8.13 µM
c1cc(-c2csc(Nc3ccc(-c4cnco4)cc3)n2)ccn1	0.124 µM	0.123 µM

SMILES	EC50 (read-out: EC50)	EC50 (read-out: pEC50 (converted))
COc1ccc(-c2csc(Nc3ccc(C)cn3)n2)cc1OC	0.79 µM	0.794 µM
Cc1cccc(Nc2nc(-c3ccc(-c4ccc[n+]([O-])c4)cc3)cs2)n1	0.203 µM	0.204 µM
CC(=O)Nc1ccc(-c2csc(Nc3ccccn3)n2)cc1	8.5 µM	8.51 µM
Cc1cccc(Nc2nc(-c3ccc(N4CCOCC4)cc3)cs2)n1	0.051 µM	0.0513 µM
COc1ccc(-c2csc(Nc3ccncc3)n2)cc1OC	6.38 µM	6.46 µM
Cc1cccc(Nc2nc(-c3ccc(-c4ccncc4)cc3)cs2)n1	0.087 µM	0.0871 µM
c1ccc(-c2csc(Nc3ccc4ccccc4n3)n2)cc1	3.08 µM	3.09 µM
COCCOc1cc(-c2ccc(-c3csc(NC(=O)C4CC4)n3)cc2)ccn1	1.31 µM	1.32 µM
c1ccc(-c2ccc(-c3csc(Nc4ccc5ccccc5n4)n3)s2)nc1	2.01 µM	2 µM
c1ccc2oc(-c3csc(Nc4ccc(-c5cnco5)cc4)n3)cc2c1	0.228 µM	0.229 µM
O=C(Nc1nc(-c2ccc(-c3ccncc3)cc2)cs1)C1CC1	0.173 µM	0.174 µM
COc1ccc(-c2csc(Nc3ccc(C)cn3)n2)c(OC)c1	3.13 µM	3.16 µM
c1ccc2nc(Nc3nc(-c4ccncc4)cs3)ccc2c1	0.31 µM	0.309 µM
COCCOc1ccc(-c2ccc(-c3csc(NC(=O)C4CC4)n3)cc2)cn1	0.118 µM	0.117 µM
Cc1cccc(Nc2nc(-c3ccc(O)cc3O)cs2)n1	3.9 µM	3.89 µM
Cc1ccnc(Nc2nc(-c3cc(-c4ccccc4)no3)cs2)c1	1.27 µM	1.26 µM
CN1CCN(c2ccc(-c3ccc(-c4csc(NC(=O)C5CC5)n4)cc3)cn2)CC1	0.07 µM	0.0708 µM
Cc1cccc(Nc2nc(-c3ccc(-c4ccc(OC(C)C)nc4)cc3)cs2)n1	5.86 µM	5.89 µM
Cc1cccc(Nc2nc(-c3ccc(-c4cccnc4)cc3)cs2)n1	0.068 µM	0.0692 µM
c1ccc(-c2cc(-c3csc(Nc4ccccn4)n3)on2)cc1	0.6 µM	0.603 µM
Cc1ccc(Nc2nc(-c3ccccn3)cs2)nc1	0.86 µM	0.851 µM

SMILES	EC50 (read-out: EC50)	EC50 (read-out: pEC50 (converted))
Cc1cccc(Nc2nc(-c3ccc(-c4ccc(N5CCN(C)CC5)nc4)cc3)cs2)n1	0.096 µM	0.0955 µM
COc1ccc(-c2csc(Nc3cccnc3)n2)cc1OC	28 µM	28.2 µM
COc1ccc(-c2csc(Nc3cccc(C)n3)n2)cc1OC	3.01 µM	3.02 µM
NS(=O)(=O)c1ccc(Nc2nc(-c3ccc(O)c(O)c3)cs2)cc1	13.5 µM	13.5 µM
Oc1ccc(-c2csc(Nc3ccccn3)n2)cc1O	10 µM	10 µM
c1ccc2nc(Nc3nc(-c4cc5ccccc5o4)cs3)ccc2c1	0.92 µM	0.912 µM
Cc1cccc(Nc2nc(-c3ccc(N4CCN(C)CC4)cc3)cs2)n1	0.84 µM	0.832 µM
Cc1cccc(Nc2nc(-c3ccc(-c4ccnn4C)cc3)cs2)n1	0.089 µM	0.0891 µM
Cc1cccc(Nc2nc(-c3ccc(-c4ccnc(N(C)C)c4)cc3)cs2)n1	0.123 µM	0.123 µM
COc1ccc(NC(=O)c2csc(Nc3ccc(C)cn3)n2)cc1OC	2.44 µM	2.45 µM
Cc1ccc(Nc2nc(-c3cccc(C#N)c3)cs2)nc1	2.29 µM	2.29 µM
CN1CCN(c2cccc(Nc3nc(-c4ccc(-c5ccccc5)cc4)cs3)n2)CC1	1.18 µM	1.17 µM
COc1ccnc(Nc2nc(-c3cc(-c4ccccc4)no3)cs2)c1	0.25 µM	0.251 µM
COc1ccc(-c2csc(Nc3ncccc3C)n2)cc1OC	7.29 µM	7.24 µM
COc1ccc(-c2csc(N(C(C)=O)c3ccc4ccccc4n3)n2)cc1OC	0.081 µM	0.0813 µM
COc1ccc(-c2csc(Nc3ccc4ccccc4n3)n2)cc1OC	0.43 µM	0.427 µM
Cc1cccc(Nc2nc(-c3ccc(O)c(O)c3)cs2)n1	2.5 µM	2.51 µM
COc1ccc(-c2csc(NC(=O)c3ccc4ccccc4n3)n2)cc1OC	8.18 µM	8.13 µM
COc1ccc(-c2csc(Nc3ncccn3)n2)cc1OC	3.94 µM	3.98 µM
Cc1cccc(Nc2nc(-c3ccc(-c4cc[n+]([O-])cc4)cc3)cs2)n1	0.559 µM	0.562 µM
Cc1ccc(Nc2nc(-c3ccccc3)cs2)nc1	7.88 µM	7.94 µM

SMILES	EC50 (read-out: EC50)	EC50 (read-out: pEC50 (converted))
c1ccc(-c2cc(-c3csc(Nc4ccc5ccccc5n4)n3)on2)cc1	0.8 µM	0.794 µM
Cc1cccc(Nc2nc(-c3cc4ccccc4o3)cs2)n1	1.46 µM	1.45 µM
Cc1cccc(Nc2nc(-c3ccc(-c4c(C)noc4C)cc3)cs2)n1	2.13 µM	2.14 µM
FC(F)(F)c1csc(Nc2ccc3ccccc3n2)n1	8.66 µM	8.71 µM
COc1ccc(-c2ccc(-c3csc(Nc4cccc(C)n4)n3)cc2)cn1	0.14 µM	0.141 µM
c1ccc(-c2cc(-c3csc(Nc4ccncc4)n3)on2)cc1	4.42 µM	4.47 µM
COCCOc1ccc(-c2ccc(-c3csc(Nc4cccc(C)n4)n3)cc2)cn1	0.137 µM	0.138 µM
CN(C)c1ccncc1-c1ccc(-c2csc(NC(=O)C3CC3)n2)cc1	0.109 µM	0.11 µM
COc1ccc(Nc2nc(-c3cc(-c4ccccc4)no3)cs2)nc1	0.23 µM	0.229 µM
CC(=O)Nc1nc(-c2ccc(-c3ccccc3)cc2)cs1	0.119 µM	0.12 µM
Cc1cccc(Nc2nc(-c3ccc(-c4ccnc(OC(C)C)c4)cc3)cs2)n1	2.84 µM	2.82 µM
Cc1ccc(Nc2nc(-c3cc(-c4ccccc4)no3)cs2)nc1	0.94 µM	0.933 µM
Cc1ccnc(Nc2nc(-c3cc(-c4ccc(Cl)cc4)no3)cs2)c1	0.85 µM	0.851 µM
Cc1cccc(Nc2nc(-c3ccc(-c4ccccc4)cc3)cs2)n1	2.29 µM	1.26 µM
COc1ccc(-c2csc(Nc3cnccn3)n2)cc1OC	15.6 µM	15.5 µM
CN(C)c1cccc(Nc2nc(-c3ccc(-c4ccccc4)cc3)cs2)n1	0.699 µM	0.692 µM
O=C(CN1CCCC1)Nc1ccc(Cc2ccc(NC(=O)CN3CCCC3)cc2)cc1	1.35 µM	1.35 µM
COc1ccc(-c2csc(Nc3ccccn3)n2)cc1OC	1.22 µM	1.23 µM
COc1ccc(-c2csc(Nc3ccc(C)cn3)n2)cc1	3.03 µM	3.02 µM
Cc1ccc(Nc2nc(-c3ccc(-c4ccccn4)s3)cs2)nc1	1.23 µM	1.23 µM
COc1ccc(-c2csc(N(C)c3ccc4ccccc4n3)n2)cc1OC	0.14 µM	0.141 µM
